According to ChEMBL document CHEMBL4428055 (J Med Chem, 2016):
Activity calls are given as the source filed them. The calls are words filed in the database; no cut-off is given here.

Tests used:
[1] = target: T1, Aldo-keto reductase family 1 member C2 (Homo sapiens, UniProt P52895); experiment: Inhibition of human recombinant AKR1C2 using S-tetralol as substrate assessed as reduction in NADP+-dependent S-tetralol oxidation preincubated for 10 mins followed by protein addition by fluorometric assay
T1 sequence (P52895 whole entry): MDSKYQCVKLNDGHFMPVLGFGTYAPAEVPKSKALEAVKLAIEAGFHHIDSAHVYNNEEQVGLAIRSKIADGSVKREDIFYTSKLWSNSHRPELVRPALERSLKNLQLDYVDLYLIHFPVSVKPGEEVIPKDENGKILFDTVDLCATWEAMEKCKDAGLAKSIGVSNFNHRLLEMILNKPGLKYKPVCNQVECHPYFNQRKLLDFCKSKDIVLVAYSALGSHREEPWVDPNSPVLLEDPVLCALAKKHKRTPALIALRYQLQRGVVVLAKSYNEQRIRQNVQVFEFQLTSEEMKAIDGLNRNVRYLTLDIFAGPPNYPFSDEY

[2] = target: T2, Aldo-keto reductase family 1 member C3 (Homo sapiens, UniProt P42330); experiment: Inhibition of human recombinant AKR1C3 using S-tetralol as substrate assessed as reduction in NADP+-dependent S-tetralol oxidation preincubated for 10 mins followed by protein addition by fluorometric assay
T2 sequence (P42330 whole entry): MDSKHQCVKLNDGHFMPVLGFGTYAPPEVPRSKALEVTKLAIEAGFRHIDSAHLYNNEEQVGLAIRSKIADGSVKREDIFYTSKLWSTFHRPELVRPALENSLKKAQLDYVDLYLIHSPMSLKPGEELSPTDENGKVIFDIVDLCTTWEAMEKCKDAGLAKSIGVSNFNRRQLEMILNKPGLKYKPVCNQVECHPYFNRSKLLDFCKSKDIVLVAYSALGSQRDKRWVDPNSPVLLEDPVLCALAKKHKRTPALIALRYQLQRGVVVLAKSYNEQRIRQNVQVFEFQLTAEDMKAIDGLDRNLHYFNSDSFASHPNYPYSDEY

[3] = target: T3, Prostaglandin G/H synthase 1 (Ovis aries) (UniProt P05979); conditions: 100 uM
T3 sequence (whole entry): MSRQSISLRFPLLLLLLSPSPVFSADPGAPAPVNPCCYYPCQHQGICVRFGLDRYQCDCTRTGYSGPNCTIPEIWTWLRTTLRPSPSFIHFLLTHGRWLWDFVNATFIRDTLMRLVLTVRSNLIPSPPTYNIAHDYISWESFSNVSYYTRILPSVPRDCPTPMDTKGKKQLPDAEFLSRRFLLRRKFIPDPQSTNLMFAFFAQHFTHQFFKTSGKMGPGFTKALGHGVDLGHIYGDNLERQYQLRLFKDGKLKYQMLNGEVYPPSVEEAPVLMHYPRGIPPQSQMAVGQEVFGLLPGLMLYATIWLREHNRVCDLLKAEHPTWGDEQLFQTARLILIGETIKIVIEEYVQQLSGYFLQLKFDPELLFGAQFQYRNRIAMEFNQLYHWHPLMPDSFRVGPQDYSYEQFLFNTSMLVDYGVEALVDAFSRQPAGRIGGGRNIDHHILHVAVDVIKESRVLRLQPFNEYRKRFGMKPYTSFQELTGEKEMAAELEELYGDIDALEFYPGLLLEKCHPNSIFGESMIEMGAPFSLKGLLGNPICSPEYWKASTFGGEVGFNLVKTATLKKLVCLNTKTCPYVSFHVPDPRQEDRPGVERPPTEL

[4] = target: T4, Prostaglandin G/H synthase 2 (Homo sapiens, UniProt P35354); experiment: Inhibition of COX2 (unknown origin) using arachidonic acid as substrate assessed as […] by measuring TMPD oxidation preincubated for 5 mins followed by substrate/TMPD addition measured for 5 mins by colorimetric assay
T4 sequence (P35354 whole entry): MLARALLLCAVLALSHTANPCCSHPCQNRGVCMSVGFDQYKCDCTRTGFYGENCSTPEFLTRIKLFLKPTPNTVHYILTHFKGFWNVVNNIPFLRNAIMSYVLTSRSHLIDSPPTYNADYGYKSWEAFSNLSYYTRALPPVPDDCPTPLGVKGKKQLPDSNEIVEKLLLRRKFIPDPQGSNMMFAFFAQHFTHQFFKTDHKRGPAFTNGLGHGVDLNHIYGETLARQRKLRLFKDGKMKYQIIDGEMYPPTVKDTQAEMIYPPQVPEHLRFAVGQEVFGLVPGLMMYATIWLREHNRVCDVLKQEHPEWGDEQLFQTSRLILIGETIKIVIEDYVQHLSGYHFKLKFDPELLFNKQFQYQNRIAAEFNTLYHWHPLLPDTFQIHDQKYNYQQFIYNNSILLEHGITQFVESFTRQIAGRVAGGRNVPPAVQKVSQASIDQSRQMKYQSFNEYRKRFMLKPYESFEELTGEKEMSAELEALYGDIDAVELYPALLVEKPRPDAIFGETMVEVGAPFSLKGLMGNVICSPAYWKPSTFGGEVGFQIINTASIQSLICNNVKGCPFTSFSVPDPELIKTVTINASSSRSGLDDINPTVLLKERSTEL

[5] = target: T5, Androgen receptor (Homo sapiens) (UniProt P10275); experiment: Effect on 5alpha-DHT-induced activation of AR (unknown origin) expressed in human HeLa13 cells at 10 uM incubated for 20 hrs by luciferase reporter gene assay; assay type: cell-based
T5 sequence (whole entry): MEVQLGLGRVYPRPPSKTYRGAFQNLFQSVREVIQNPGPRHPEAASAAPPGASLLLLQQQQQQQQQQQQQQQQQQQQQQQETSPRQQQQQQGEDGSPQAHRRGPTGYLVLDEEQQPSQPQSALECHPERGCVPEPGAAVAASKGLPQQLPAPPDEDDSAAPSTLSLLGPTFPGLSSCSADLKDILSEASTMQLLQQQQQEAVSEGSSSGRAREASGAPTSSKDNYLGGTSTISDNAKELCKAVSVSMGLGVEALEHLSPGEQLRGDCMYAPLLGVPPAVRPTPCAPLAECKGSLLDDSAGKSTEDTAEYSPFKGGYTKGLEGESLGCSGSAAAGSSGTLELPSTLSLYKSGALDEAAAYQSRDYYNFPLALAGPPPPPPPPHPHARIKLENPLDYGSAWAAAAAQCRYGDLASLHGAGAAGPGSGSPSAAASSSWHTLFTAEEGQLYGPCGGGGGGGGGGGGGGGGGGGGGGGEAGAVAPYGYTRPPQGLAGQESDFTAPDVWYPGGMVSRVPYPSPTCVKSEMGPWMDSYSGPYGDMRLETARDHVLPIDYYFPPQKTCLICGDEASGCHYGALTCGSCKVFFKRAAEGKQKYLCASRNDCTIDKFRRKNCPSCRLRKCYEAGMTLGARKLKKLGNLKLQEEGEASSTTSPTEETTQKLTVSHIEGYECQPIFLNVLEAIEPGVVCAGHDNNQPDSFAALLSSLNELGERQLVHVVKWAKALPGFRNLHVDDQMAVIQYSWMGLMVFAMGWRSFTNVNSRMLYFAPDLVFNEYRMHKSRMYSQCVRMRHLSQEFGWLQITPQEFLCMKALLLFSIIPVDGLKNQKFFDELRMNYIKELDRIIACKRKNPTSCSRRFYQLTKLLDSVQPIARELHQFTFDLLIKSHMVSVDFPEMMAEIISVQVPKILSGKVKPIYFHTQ
Summary of the method: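 HeLa13 cells stably carrying AR and an androgen-response-element luciferase reporter were grown 48 h in phenol-red-free medium with 5% charcoal-stripped FBS. They were plated for 6–7 h, then given fresh medium with 5α-DHT (1 nM in methods; increasing concentrations also tested) plus inhibitor. Luciferase was read after 20 h, as fold induction over untreated cells.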

[6] = target: T6, Prostaglandin G/H synthase 1 (Ovis aries, UniProt P05979); experiment: Inhibition of COX1 in ram seminal vesicles using arachidonic acid as substrate assessed as reduction in […] by measuring TMPD oxidation preincubated for 5 mins followed by substrate/TMPD addition measured for 5 mins by colorimetric assay
T6 sequence (P05979 whole entry): T3 sequence (whole entry)

[7] = target: T7, Prostaglandin G/H synthase 2 (Homo sapiens) (UniProt P35354); experiment: Inhibition of COX2 (unknown origin) using arachidonic acid as substrate assessed as reduction in […] by measuring TMPD oxidation at 10 uM preincubated for 5 mins followed by substrate/TMPD addition measured for 5 mins by colorimetric assay
T7 sequence (whole entry): T4 sequence (P35354 whole entry)

Compound | IC50 [1] | IC50 [2] | other results
CSc1ccc2cc([C@H](C)C(=O)O)ccc2c1 | 1350 nM | 70 nM | –
COc1ccc2cc([C@@H](C)C(=O)O)ccc2c1 | 2750 nM | – | inhibition [3]: < 20%; IC50 ([4]; read-out: IC50): > 25000 nM
CC[C@@H](C(=O)O)c1ccc2cc(OC)ccc2c1 | – | – | IC50 [4]: Not Active; Activity [5]: inactive
CC[C@H](C(=O)O)c1ccc2cc(OC)ccc2c1 | 1720 nM | 120 nM | IC50 [6]: 1930 nM; IC50 [4]: Not Active
CCC(C(=O)O)c1ccc2cc(OC)ccc2c1 (racemic) | 7600 nM | 120 nM | inhibition [7]: inactive
CCc1ccc2cc(C(C)C(=O)O)ccc2c1 (racemic) | 1900 nM | 120 nM | –
CCC(C(=O)NS(C)(=O)=O)c1ccc2cc(OC)ccc2c1 (racemic) | 34000 nM | 6000 nM | –
CCOc1ccc2cc(C(C)C(=O)O)ccc2c1 (racemic) | 2400 nM | 100 nM | –
CSc1ccc2cc(C(C)C(=O)O)ccc2c1 (racemic) | 1500 nM | 60 nM | –
COc1ccc2cc([C@H](C)C(=O)O)ccc2c1 [NAPROXEN] | – | – | IC50 ([4]; read-out: IC50): 900 nM
